Measurements taken from ChEMBL document CHEMBL1124993, “2-Phenyl-2-(1-hydroxycycloalkyl)ethylamine derivatives: synthesis and antidepressant activity” (J Med Chem, 1990).
The source made the active and inactive calls. The rule behind the calls is not given here.

Key:
[1] = test system: Mus musculus; assay: In vivo antagonism of reserpine-induced hypothermia in the mice; assay type: functional; details: for minimal effective dose: Mus musculus, read-out: MED
In short: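 Male mice pretreated 18 h earlier with reserpine 5.0 mg/kg sc; compounds in 0.25% Tween 80 in water given ip or po at 1, 3, 10, 30, 100 mg/kg. Rectal temperature read at 1, 2, 3 h post-dose; MED for reversing hypothermia from two-way ANOVA with Dunnett's comparison to control.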

[2] = test system: Rattus norvegicus; assay: (§1) In vivo antagonism of histamine-induced ACTH release in the rat at 10 mg/kg (ip).; assay type: functional
In short: (§2)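 Male Sprague–Dawley rats (200–300 g) given compound in saline ip 1 h before saline or histamine (5 mg/kg ip); decapitated 10 min later, trunk blood serum assayed for ACTH by radioimmunoassay (pg/mL). Two-way ANOVA with Dunnett's and Student–Neuman–Keuls tests; value is % decrease of histamine-stimulated ACTH.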

[3] = test system: Rattus norvegicus; assay: (§3) In vivo noradrenergic responsiveness in the rat pineal gland at 10 mg/kg (ip) (chronic treatment); assay type: functional
In short: (§4)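 Male Sprague–Dawley rats kept in continuous light, dosed ip twice daily for 5 days (nine injections). 1 h after last dose, isoproterenol 2 μmol/kg in 0.1% ascorbic acid (controls: vehicle); pineal removed 2.5 min later, perchloric acid extract assayed for cAMP by 125I radioimmunoassay. Expressed as % change from control isoproterenol-stimulated pmol cAMP/pineal.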

[4] = test system: Rattus norvegicus; assay: In vivo noradrenergic responsiveness in the rat pineal gland at 10 mg/kg (ip) (single treatment); assay type: functional
In short: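 Male Sprague–Dawley rats kept in continuous light, given saline twice daily for 5 days, then a single 10 or 30 mg/kg ip dose on day 5. 1 h later, isoproterenol 2 μmol/kg in 0.1% ascorbic acid (or vehicle). Pineal removed 2.5 min after, perchloric acid extract, cAMP by radioimmunoassay; % change versus isoproterenol-stimulated controls.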

[5] = molecular target: Norepinephrine transporter (Rattus norvegicus, UniProt Q9WTR4); assay: Inhibition of uptake of tritiated norepinephrine (NE) into rat brain synaptosomes; assay type: functional, subcellular
[6] = test system: Rattus norvegicus; assay: In vivo antagonism of histamine-induced ACTH release in the rodents at 10 mg/kg (ip); No significant effect; assay type: functional, organism-based; set-up: dose 10 mg/kg; in short: as §2
[7] = test system: Rattus norvegicus; assay: In vivo noradrenergic responsiveness in the rat pineal gland at 10 mg/kg (ip) (single treatment); No significant effect; assay type: functional, organism-based; set-up: dose 10 mg/kg
[8] = test system: Rattus norvegicus; assay: In vivo noradrenergic responsiveness in the rat pineal gland at 10 mg/kg (ip) (chronic treatment); No significant effect; assay type: functional, organism-based; set-up: dose 10 mg/kg; in short: as §4
[9] = molecular target: Sodium-dependent serotonin transporter (Rattus norvegicus, UniProt P31652); assay: Inhibition of uptake of [14C]-labelled serotonin (5-HT) into rat brain synaptosomes
[10] = molecular target: T1, Serotonin 2 (5-HT2) receptor (Rattus norvegicus) (UniProt P30994+P08909+P14842)
[11] = molecular target: T1, Serotonin 2 (5-HT2) receptor (Rattus norvegicus); remark: listed apart in the source
[12] = molecular target: T2, Adrenergic receptor beta (Rattus norvegicus) (UniProt P18090+P10608+P26255)
[13] = molecular target: T2, Adrenergic receptor beta (Rattus norvegicus); remark: listed apart in the source
[14] = test system: Rattus norvegicus; assay: as §1; assay type: functional; remark: listed apart in the source
In short: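 Male Sprague–Dawley rats (200–300 g), 10 mg/kg in saline ip, 1 h before saline or histamine (5 mg/kg ip). Decapitated 10 min later; trunk-blood serum frozen at -60 °C, ACTH measured by radioimmunoassay (pg/mL). Two-way ANOVA with Dunnett's and Student–Neuman–Keuls tests; expressed as % decrease.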

[15] = test system: Rattus norvegicus; assay: as §3; assay type: functional; remark: listed apart in the source
In short: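 Male Sprague–Dawley rats under continuous light, injected ip twice daily for 5 days (nine injections) with 10 or 30 mg/kg. 1 h after last dose, isoproterenol 2 μmol/kg in 0.1% ascorbic acid (or vehicle). Pineal removed 2.5 min later, perchloric acid extract, cAMP by 125I radioimmunoassay; % change versus isoproterenol-stimulated controls.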

Sodium-dependent serotonin transporter, sequence (P31652 whole entry): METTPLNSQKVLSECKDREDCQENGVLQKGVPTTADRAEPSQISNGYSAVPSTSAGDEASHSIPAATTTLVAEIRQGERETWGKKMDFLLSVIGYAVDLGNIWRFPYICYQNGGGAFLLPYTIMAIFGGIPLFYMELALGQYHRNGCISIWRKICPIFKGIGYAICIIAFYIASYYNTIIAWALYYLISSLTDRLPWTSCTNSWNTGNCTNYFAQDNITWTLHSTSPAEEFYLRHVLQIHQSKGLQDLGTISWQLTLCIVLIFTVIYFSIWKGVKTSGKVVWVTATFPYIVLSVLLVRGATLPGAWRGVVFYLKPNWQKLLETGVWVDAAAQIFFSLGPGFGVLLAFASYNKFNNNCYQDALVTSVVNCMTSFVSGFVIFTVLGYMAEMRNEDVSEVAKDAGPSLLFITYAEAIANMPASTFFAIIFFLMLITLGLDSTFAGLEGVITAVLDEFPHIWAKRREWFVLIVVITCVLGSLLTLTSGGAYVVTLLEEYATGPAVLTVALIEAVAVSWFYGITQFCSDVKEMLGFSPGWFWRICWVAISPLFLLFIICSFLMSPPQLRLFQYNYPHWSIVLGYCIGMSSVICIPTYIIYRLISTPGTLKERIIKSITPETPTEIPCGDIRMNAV
Norepinephrine transporter, sequence (Q9WTR4 whole entry): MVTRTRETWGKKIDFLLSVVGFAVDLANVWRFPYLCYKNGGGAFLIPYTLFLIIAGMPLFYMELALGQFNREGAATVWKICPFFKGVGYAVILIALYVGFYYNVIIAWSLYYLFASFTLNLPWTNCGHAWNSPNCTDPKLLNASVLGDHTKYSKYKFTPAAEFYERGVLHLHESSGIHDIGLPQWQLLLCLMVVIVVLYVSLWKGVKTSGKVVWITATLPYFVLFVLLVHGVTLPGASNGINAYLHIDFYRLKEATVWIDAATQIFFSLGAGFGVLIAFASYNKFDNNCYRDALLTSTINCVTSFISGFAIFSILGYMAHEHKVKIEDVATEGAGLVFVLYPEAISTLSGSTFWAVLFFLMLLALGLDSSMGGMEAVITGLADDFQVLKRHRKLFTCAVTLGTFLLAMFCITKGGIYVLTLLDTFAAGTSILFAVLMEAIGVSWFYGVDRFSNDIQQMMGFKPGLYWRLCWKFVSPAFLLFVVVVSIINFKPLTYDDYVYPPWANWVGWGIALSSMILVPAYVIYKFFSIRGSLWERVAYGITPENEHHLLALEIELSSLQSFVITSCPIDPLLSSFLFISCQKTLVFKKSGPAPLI
T1 sequence (P08909 whole entry, looked up): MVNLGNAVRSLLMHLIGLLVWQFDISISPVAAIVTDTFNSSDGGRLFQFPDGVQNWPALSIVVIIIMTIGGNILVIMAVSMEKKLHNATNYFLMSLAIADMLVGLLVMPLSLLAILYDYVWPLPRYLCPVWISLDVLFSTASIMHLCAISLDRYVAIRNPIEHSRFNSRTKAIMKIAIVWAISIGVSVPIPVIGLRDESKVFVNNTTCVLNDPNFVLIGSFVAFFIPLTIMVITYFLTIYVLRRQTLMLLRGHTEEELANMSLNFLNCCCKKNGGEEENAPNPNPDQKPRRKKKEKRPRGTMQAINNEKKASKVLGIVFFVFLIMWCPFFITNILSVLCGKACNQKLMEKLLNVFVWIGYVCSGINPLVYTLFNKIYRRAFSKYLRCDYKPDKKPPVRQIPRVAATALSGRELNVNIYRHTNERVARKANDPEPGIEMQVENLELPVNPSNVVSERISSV
T1 sequence (P14842 whole entry, looked up): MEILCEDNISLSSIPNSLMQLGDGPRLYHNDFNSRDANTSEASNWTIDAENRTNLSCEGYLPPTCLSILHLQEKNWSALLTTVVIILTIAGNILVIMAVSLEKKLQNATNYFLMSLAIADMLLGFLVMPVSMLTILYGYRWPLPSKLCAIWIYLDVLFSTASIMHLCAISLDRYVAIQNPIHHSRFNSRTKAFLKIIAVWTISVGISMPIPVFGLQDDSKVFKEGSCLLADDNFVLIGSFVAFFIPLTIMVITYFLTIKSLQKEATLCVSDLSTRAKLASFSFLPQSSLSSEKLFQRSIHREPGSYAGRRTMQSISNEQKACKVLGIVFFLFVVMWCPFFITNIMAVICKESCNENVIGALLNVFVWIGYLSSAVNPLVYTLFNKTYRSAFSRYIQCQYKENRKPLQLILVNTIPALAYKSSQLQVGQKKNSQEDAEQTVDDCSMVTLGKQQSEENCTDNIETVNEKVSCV
T1 sequence (P30994 whole entry, looked up): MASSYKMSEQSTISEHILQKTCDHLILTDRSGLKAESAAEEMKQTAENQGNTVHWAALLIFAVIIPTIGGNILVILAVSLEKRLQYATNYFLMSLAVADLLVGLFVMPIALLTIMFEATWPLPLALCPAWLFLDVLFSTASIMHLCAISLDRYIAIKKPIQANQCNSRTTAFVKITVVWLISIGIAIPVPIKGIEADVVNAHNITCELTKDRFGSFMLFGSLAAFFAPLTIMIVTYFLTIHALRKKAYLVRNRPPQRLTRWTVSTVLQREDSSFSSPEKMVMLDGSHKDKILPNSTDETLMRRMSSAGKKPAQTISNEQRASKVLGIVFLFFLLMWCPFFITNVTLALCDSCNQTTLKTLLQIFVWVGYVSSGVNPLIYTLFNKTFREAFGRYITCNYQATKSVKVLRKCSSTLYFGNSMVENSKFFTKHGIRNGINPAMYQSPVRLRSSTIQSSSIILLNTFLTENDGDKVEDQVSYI

For `CN(C)CC(c1ccc(Cl)c(Cl)c1)C1(O)CCCCC1` (centres undefined), the minimal effective dose [1] was 3 mg/kg, the Decrease [2] was 55% and the Change [3] was -74%. For the same compound, the Change [4] was -51% and the IC50 [5] was 70 nM.
With `CN(C)CC(c1cccc(Cl)c1)C1(O)CCCCC1` (centres undefined) the Change [6] was “inactive”, the minimal effective dose [1] was 1 mg/kg and the Change [7] was “inactive”. The Change [8] was “inactive”.
`COc1ccc(C(CN(C)C)C2(O)CCCC2)cc1` (centres undefined) showed an IC50 [9] of 400 nM and an IC50 [5] of 5800 nM.
With `CN(C)CC(c1ccc(Br)cc1)C1(O)CCC1` (centres undefined) the IC50 [9] was 580 nM and the IC50 [5] was 890 nM.
Compound `CN(C)CC(c1cccc(C(F)(F)F)c1)C1(O)CCCCC1` (centres undefined) has an IC50 [9] of 1440 nM and an IC50 [5] of 360 nM.
`COc1ccc(C(CN(C)C)C2(O)CCCCC2)cc1` (stereo in doubt; 4) showed a Binding activity [10] of 251 fM/mg, a Binding activity [11] of 77.8 fM/mg and a Binding activity [12] of 35 fM/mg. The Binding activity [13] was 61.8 fM/mg.
In the case of `CN(C)CC(c1ccc(O)cc1)C1(O)CCCCC1` (centres undefined) [DESVENLAFAXINE], the IC50 [5] is reported as 1160 nM.
`COc1ccc(C(CN(C)C)C2(O)CCCCC2)cc1` (single isomer, unassigned; (+)) [VENLAFAXINE] showed an MED [1] of 30 mg/kg and a Decrease ([14]; 10 mg/kg) of 54%.
`CN(C)CC(c1ccc(Br)cc1)C1(O)CCCCC1` (centres undefined) was tested, and the IC50 [9] was 110 nM, the minimal effective dose [1] was 1 mg/kg and the Decrease [2] was 43%. For the same compound, the Change [7] was “inactive”, the Change [8] was “inactive” and the IC50 [5] was 210 nM.
Work on `COc1ccc(C(CN(C)C)C2(O)CCCCC2)cc1OC` (centres undefined) yielded an IC50 [9] of 130 nM and an IC50 [5] of 1380 nM.
In the case of `CNCCCN1c2ccccc2CCc2ccccc21` [DESIPRAMINE], the minimal effective dose [1] is reported as 0.4 mg/kg, the Decrease [2] is reported as 52% and the Change [7] is reported as “inactive”. It also gave a Change [3] of -81%.
`CN(C)CC(c1cccc(Br)c1)C1(O)CCCCC1` (centres undefined) was tested, and the IC50 [9] was 230 nM, the minimal effective dose [1] was 1 mg/kg and the Change [7] was “inactive”. The Decrease [14] was 67%, the Change [8] was “inactive” and the IC50 [5] was 110 nM.
`CN(C)CC(c1ccc(Cl)cc1)C1(O)CCCCC1` (centres undefined) was tested, and the IC50 [9] was 180 nM and the IC50 [5] was 300 nM.
In the case of `COc1cccc(C(CN(C)C)C2(O)CCCC2)c1` (centres undefined), the IC50 [9] is reported as 680 nM and the IC50 [5] is reported as over 10000 nM.
Compound `COc1ccc(C(CN(C)C)C2(O)CCCCC2)cc1Br` (centres undefined) has an IC50 [9] of 200 nM, a minimal effective dose [1] of 1 mg/kg and a Decrease [2] of 34%. It also gave a Change [3] of -82%, a Change [4] of -65% and an IC50 [5] of 140 nM.
`COc1ccc(C(CN(C)C)C2(O)CCCCCC2)cc1` (centres undefined) showed an IC50 [9] of 240 nM and an IC50 [5] of 2070 nM.
In the case of `COc1ccc(C(CN(C)C)C2(O)CCCCC2)cc1` (single isomer, unassigned; (+)), the Change [7] is reported as “inactive” and the Change [8] is reported as “inactive”.
For `COc1ccc(C(CN(C)C)C2(O)CCCCC2)cc1` (stereo in doubt; 4) [VENLAFAXINE], the MED [1] was 10 mg/kg, the Decrease [2] was 26% and the Change [3] was -43%. The Change [4] was -51%.
`CN(C)CC(c1ccccc1)C1(O)CCCCC1` (centres undefined) gave an IC50 [5] of 1900 nM.
Compound `COc1ccc(C(CN(C)C)C2(O)CCCCC2)cc1` (single isomer, unassigned; (-)) [VENLAFAXINE] has a Change [15] of -51%, an MED [1] of 3 mg/kg and a Decrease ([14]; 10 mg/kg) of 37%. The Change [4] was -53%.
Work on `CN(C)CC(c1ccc(C(F)(F)F)cc1)C1(O)CCCCC1` (centres undefined) yielded an IC50 [9] of 400 nM and an IC50 [5] of 2800 nM.
For `CNCC(c1ccc(OC)cc1)C1(O)CCCCC1` (centres undefined) [N-DESMETHYLVENLAFAXINE CHLORIDE], the IC50 [9] was 1600 nM and the IC50 [5] was 4700 nM.
For `COc1cccc(C(CN(C)C)C2(O)CCCCC2)c1` (centres undefined), the IC50 [9] was 190 nM, the minimal effective dose [1] was 3 mg/kg and the Decrease [2] was 52%. For the same compound, the Change [3] was -81%, the Change [4] was -79% and the IC50 [5] was 620 nM.
Compound `CN(C)CC(c1ccc(C(F)(F)F)cc1)C1(O)CCCCCC1` (centres undefined) has an IC50 [9] of 500 nM and an IC50 [5] of 2400 nM.
`CN(C)CC(c1ccc(C(F)(F)F)cc1)C1(O)CCCC1` (centres undefined) gave an IC50 [9] of 490 nM and an IC50 [5] of 10400 nM.
With `Cc1ccc(C(CN(C)C)C2(O)CCCCC2)cc1` (centres undefined) the IC50 [9] was 1540 nM and the IC50 [5] was 530 nM.
